From ChEMBL document CHEMBL1126896, “Preparation and anti-HIV activity of O-acylated heparin and dermatan sulfate derivatives with low anticoagulant effect” (J Med Chem, 1993) come the findings set out here.

For assay [1], the system named is HuT78. Nature of the assay: Giant-cell formation between persistently HIV-1 infected HUT-78 cells and uninfected MOLT-4 cells. Format: functional, cell-based. In a few lines:
(§1)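 MOLT-4 cells were co-cultured with an equal number of HUT-78 cells persistently infected with HIV-1 IIIB or HIV-2 ROD, with varying compound concentrations. Syncytia were counted by flow cytofluorography after 24 h. EC50 is the concentration giving 50% protection against giant-cell formation.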

For assay [2], the system named is MT4. Nature of the assay: Effective concentration to achieve 50% protection of MT-4 cells against the cytopathic effect of HIV-1. Format: functional, cell-based. In general terms: Protection from cytopathic effect is a common read-out in antiviral testing.
Assay [3] can be described thus: In vitro anticoagulant activity was determined by the clotting test of activated partial thromboplastin time (APTT) on a pool of human plasma; 1-2. Type of assay: functional. In a few lines:
(§2)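 Activated partial thromboplastin time clotting test on pooled human plasma, run on an automatic coagulometer. Activities were calculated according to the European Pharmacopoeia.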

Assay [4] deals with MT4. The assay is described as follows: Effective concentration to achieve 50% protection of MT-4 cells against the cytopathic effect of HIV-2. Format: functional, cell-based.
In assay [5] the test system is Human immunodeficiency virus 1. The assay is described as follows: Antiviral activity against HIV-1 infected with HTLVIIIB (TIBO). Format: functional, organism-based.
In assay [6] the test system is Human immunodeficiency virus 2. Nature of the assay: Antiviral activity against HIV-2 infected with LAV-2 ROD. Format: functional, organism-based.
Assay [7] deals with Human immunodeficiency virus 1. Nature of the assay: Antiviral activity against HIV-1 infected with […]. Type of assay: functional, organism-based.
Assay [8] deals with Human immunodeficiency virus 1. The assay is described as follows: Antiviral activity against HIV-1 infected with HIV-1HE. Format: functional, organism-based.
The nature of assay [9]: In vitro anticoagulant activity determined by clotting test of activated partial thromboplastin time (APTT) on a pool of human plasma. Format: functional. In a few lines: as §2
Assay [10] has as its system Human immunodeficiency virus 1. The assay is described as follows: Antiviral activity against HIV-1 infected with HTLVIIIB
Type of assay: functional, organism-based.

Assay [11] has as its system Simian immunodeficiency virus. The assay is described as follows: Antiviral activity against SIV. Format: functional, organism-based.
For assay [12], the system named is Human immunodeficiency virus 2. Nature of the assay: Antiviral activity against HIV-2 infected with LAV-2 EHO. Format: functional, organism-based.
For assay [13], the system named is MT4. Nature of the assay: Selectivity index for CC50 (cytotoxic concentration based on the reduction of the viability of mock-infected MT-4 cells) to that of EC50 against HIV-1. Type of assay: functional. In a few lines:
(§3)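 MT-4 cells at 3 × 10^5 cells/mL were infected with HIV-1 IIIB or HIV-2 ROD at 100 CCID50/mL, or mock-infected, alongside serial compound dilutions. Viability was read by MTT after 5 days at 37 °C. CC50 comes from mock-infected cells and EC50 from protection against cytopathicity. Index = CC50/EC50.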

Assay [14] relates to MT4. The assay is described as follows: Selectivity index for CC50 (cytotoxic concentration based on reduction of viability of mock-infected MT-4 cells) to that of EC50 against HIV-2. Format: functional. In a few lines:
as §3

Assay [15] deals with HuT78. Nature of the assay: Giant-cell formation between persistently HIV-2 infected HUT-78 cells and uninfected MOLT-4 cells. Format: functional, cell-based. In a few lines:
as §1

Setting [16] is: Homo sapiens, HuT78, read-out: EC50.
[17] abbreviates: Homo sapiens, MT4, read-out: EC50.

Molecules are shown by their SMILES.

As to `COC1C(NC(C)=O)C(OC2C(C(=O)[O-])OC(OC3C(NC(C)=O)C(OC4C(C(=O)[O-])OC(C)C(O)C4O)OC(CO)C3OS(=O)(=O)[O-])C(O)C2O)OC(CO)C1OS(=O)(=O)[O-].[Na+].[Na+].[Na+].[Na+]` (centres undefined), the values for the EC50 in the assay on HuT78 [1] (setting [16]), with MT4 [2] (setting [17]) and with MT4 [4] (setting [17]) were over 500 µg/mL, over 625 µg/mL and over 625 µg/mL, respectively. In assay [3], this compound returned an APTT of 1 IU mg-1.

`CC(=O)OC/C(=C\C(=O)[O-])OC1OC(COS(=O)(=O)[O-])C(OC2OC(C(=O)[O-])C(OC3OC(COS(=O)(=O)[O-])C(OC4OC(C(=O)[O-])C(OC5OC(CS(=O)(=O)[O-])C(O)C(OC(C)=O)C5NS(=O)(=O)[O-])C(OC(C)=O)C4OS(=O)(=O)[O-])C(OC(C)=O)C3NS(=O)(=O)[O-])C(OC(C)=O)C2OS(=O)(=O)[O-])C(OC(C)=O)C1NS(=O)(=O)[O-].[Na+].[Na+].[Na+].[Na+].[Na+].[Na+].[Na+].[Na+].[Na+].[Na+].[Na+]` (centres undefined): the EC50 (commonly the concentration that produces a half-maximal response) in assay [5] was 0.6 µg/mL; in [6] it was 2.2 µg/mL; in [7], 1.3 µg/mL; in [8] it was 1.5 µg/mL; in assay [10] it was 0.5 µg/mL; in [11] it was 7.4 µg/mL. The EC50 in the assay on HuT78 [1] (setting [16]) is 165 µg/mL; in the assay on MT4 [2] (setting [17]), 0.53 µg/mL; in the assay with MT4 [4] (setting [17]) it was 0.59 µg/mL; in [12], 4.3 µg/mL. The compound also showed an APTT in assay [9] of 10 IU mg-1. The Selectivity index in the assay with MT4 [13] is recorded as over 943; with MT4 [14] it was over 847.

In the case of `CCCC(=O)OC/C(=C\C(=O)OCc1ccccc1)OC1OC(COS(=O)(=O)[O-])C(OC2OC(C(=O)OCc3ccccc3)C(OC3OC(COS(=O)(=O)[O-])C(OC4OC(C(=O)OCc5ccccc5)C(OC5OC(COS(=O)(=O)[O-])C(O)C(OC(=O)CCC)C5NS(=O)(=O)[O-])C(OC(=O)CCC)C4OS(=O)(=O)[O-])C(OC(=O)CCC)C3NS(=O)(=O)[O-])C(OC(=O)CCC)C2OS(=O)(=O)[O-])C(OC(=O)CCC)C1NS(=O)(=O)[O-].[Na+].[Na+].[Na+].[Na+].[Na+].[Na+].[Na+].[Na+]` (centres undefined), the EC50 in assay [5] worked out at 0.7 µg/mL; in assay [6], 0.9 µg/mL; in assay [7] it was 0.2 µg/mL; in assay [8], 1.1 µg/mL; in [10] it was 0.2 µg/mL; in [11], 10.2 µg/mL. Further, the EC50 worked out at 1 µg/mL in the assay on HuT78 [1] (setting [16]); 0.36 µg/mL with MT4 [2] (setting [17]); 0.42 µg/mL in the assay on MT4 [4] (setting [17]); 1.3 µg/mL in assay [12]; 1 µg/mL with HuT78 [15] (setting [16]). The compound also came in with an APTT in assay [9] of 4 IU mg-1. For the same compound, the Selectivity index in the assay on MT4 [13] was over 1389; in the assay with MT4 [14], over 1190.

As to `O=C([O-])/C=C(\CO)OC1OC(COS(=O)(=O)[O-])C(OC2OC(C(=O)[O-])C(OC3OC(COS(=O)(=O)[O-])C(OC4OC(C(=O)[O-])C(OC5OC(COS(=O)(=O)[O-])C(O)C(O)C5NS(=O)(=O)[O-])C(O)C4OS(=O)(=O)[O-])C(O)C3NS(=O)(=O)[O-])C(O)C2OS(=O)(=O)[O-])C(O)C1NS(=O)(=O)[O-].[Na+].[Na+].[Na+].[Na+].[Na+].[Na+].[Na+].[Na+].[Na+].[Na+].[Na+]` (stereo in doubt; 2a), the EC50 was 1.5 µg/mL in assay [5]; over 250 µg/mL in assay [6]; 0.3 µg/mL in assay [7]; 11.7 µg/mL in [8]; 1.5 µg/mL in assay [10]; 150 µg/mL in assay [11]. For the same compound, the EC50 with HuT78 [1] (hut78) is over 500 µg/mL; in the assay on MT4 [2] (mt4), 1.53 µg/mL; in the assay on MT4 [4] (mt4), 6.3 µg/mL; in assay [12] it was 17.9 µg/mL. In addition, the APTT in [9] amounted to 4 IU mg-1. The results for the Selectivity index with MT4 [13] and in the assay on MT4 [14] were over 327 and over 80, respectively.

Turning to `CCCC(=O)OC/C(=C\C(=O)[O-])O[C@H]1O[C@H](COS(=O)(=O)[O-])[C@@H](O[C@@H]2O[C@@H](C(=O)[O-])[C@@H](O[C@H]3O[C@H](COS(=O)(=O)[O-])[C@@H](O[C@@H]4O[C@@H](C(=O)[O-])[C@@H](O[C@H]5O[C@H](CS(=O)(=O)[O-])[C@@H](O)[C@H](OC(=O)CCC)[C@H]5NS(=O)(=O)[O-])[C@H](OC(=O)CCC)[C@H]4OS(=O)(=O)[O-])[C@H](OC(=O)CCC)[C@H]3NS(=O)(=O)[O-])[C@H](OC(=O)CCC)[C@H]2OS(=O)(=O)[O-])[C@H](OC(=O)CCC)[C@H]1NS(=O)(=O)[O-].[Na+].[Na+].[Na+].[Na+].[Na+].[Na+].[Na+].[Na+].[Na+].[Na+].[Na+]` (stereo in doubt; 4g), the EC50 in assay [5] was 0.3 µg/mL; in assay [6], 0.7 µg/mL; in [7], 0.1 µg/mL; in assay [8], 0.9 µg/mL; in assay [10] it was 0.1 µg/mL; in [11], 5.9 µg/mL. Also, the figures for the EC50 (in the assay on HuT78 [1] (hut78); with MT4 [4] (mt4); in assay [12]) were 31.9 µg/mL, 0.17 µg/mL and 1.3 µg/mL, respectively. For the same compound, in assay [9], the APTT turned out to be 8.5 IU mg-1. In addition, the Selectivity index with MT4 [14] is reported as over 2141.

The compound `CCCCCCCCOC(=O)/C=C(\CO)OC1OC(COS(=O)(=O)[O-])C(OC2OC(C(=O)OCCCCCCCC)C(OC3OC(COS(=O)(=O)[O-])C(OC4OC(C(=O)OCCCCCCCC)C(OC5OC(COS(=O)(=O)[O-])C(O)C(O)C5NS(=O)(=O)[O-])C(O)C4OS(=O)(=O)[O-])C(O)C3NS(=O)(=O)[O-])C(O)C2OS(=O)(=O)[O-])C(O)C1NS(=O)(=O)[O-].[Na+].[Na+].[Na+].[Na+].[Na+].[Na+].[Na+].[Na+]` (stereo in doubt; 7f) had an APTT in [9] of 3 IU mg-1. Besides, the EC50 was found to be 4 µg/mL in the assay with HuT78 [1] (setting [16]), 0.7 µg/mL with MT4 [2] (setting [17]), 1.1 µg/mL with MT4 [4] (mt4) and 18 µg/mL with HuT78 [15] (setting [16]). Further, the Selectivity index with MT4 [13] is over 714; in the assay on MT4 [14], over 454.

Regarding `CCCCCCCCOC(=O)/C=C(\CO)OC1OC(COS(=O)(=O)[O-])C(OC2OC(C(=O)OCCCCCCCC)C(OC3OC(COS(=O)(=O)[O-])C(OC4OC(C(=O)OCCCCCCCC)C(OC5OC(COS(=O)(=O)[O-])C(O)C(O)C5NS(=O)(=O)[O-])C(O)C4OS(=O)(=O)[O-])C(O)C3NS(=O)(=O)[O-])C(O)C2OS(=O)(=O)[O-])C(O)C1NS(=O)(=O)[O-].[Na+].[Na+].[Na+].[Na+].[Na+].[Na+].[Na+].[Na+]` (stereo in doubt; 7g), the APTT in [9] is reported as 6 IU mg-1. The EC50 came out at 4 µg/mL in the assay on HuT78 [1] (hut78), 0.59 µg/mL with MT4 [2] (mt4), 0.5 µg/mL with MT4 [4] (mt4) and 20 µg/mL with HuT78 [15] (hut78). The Selectivity index with MT4 [13] is listed as over 833; in the assay with MT4 [14], over 1000.
